From ChEMBL document CHEMBL1773009, “Red-fluorescent argininamide-type NPY Y1 receptor antagonists as pharmacological tools” (Bioorg Med Chem, 2011)
The source made the active and inactive calls. The calls are words filed in the database; no cut-off is given here.

Tests used:
[1] = target: T1, Neuropeptide Y receptor type 1 (Homo sapiens) (UniProt P25929); assay: Antagonist activity at Y1R in human HEL cells assessed as inhibition of pNPY induced [Ca2+] mobilisation; format: functional, cell-based
T1 sequence (whole entry): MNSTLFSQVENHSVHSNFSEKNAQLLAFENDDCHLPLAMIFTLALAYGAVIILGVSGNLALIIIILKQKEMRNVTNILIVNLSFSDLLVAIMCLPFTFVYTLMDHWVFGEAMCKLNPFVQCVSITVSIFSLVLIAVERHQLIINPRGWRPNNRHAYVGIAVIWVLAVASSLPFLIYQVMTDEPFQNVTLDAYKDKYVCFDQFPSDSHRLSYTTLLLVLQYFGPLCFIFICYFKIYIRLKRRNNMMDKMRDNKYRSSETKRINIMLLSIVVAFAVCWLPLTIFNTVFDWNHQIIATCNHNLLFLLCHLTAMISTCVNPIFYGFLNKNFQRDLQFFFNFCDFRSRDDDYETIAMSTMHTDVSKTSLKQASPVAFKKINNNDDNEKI

[2] = target: T2, Neuropeptide Y receptor type 1 (Homo sapiens, UniProt P25929); assay: Displacement of [3H]-UR-MK114 from Y1R in human SK-N-MC cells; format: cell-based
T2 sequence (P25929 whole entry): T1 sequence (whole entry)

[3] = Chemical stability of the compound in DMSO at below 0 degC; format: physicochemical
[4] = target: T1, Neuropeptide Y receptor type 1 (Homo sapiens); assay: Antagonist activity at Y1R in human MCF-7 cells at 50 nM after 5 to 8 mins by fluorescence confocal microscopy; format: functional, cell-based; conditions: MCF7
Summary of the method: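 MCF-7-Y1 cells (MCF-7 subclone with 2–3-fold higher Y1R expression) pretreated 48 or 72 h with 1 nM 17β-estradiol; live-cell confocal imaging of fluorescent ligand (50–80 nM) after 5–23 min at rt in Leibovitz L15; non-specific binding with excess BIBP 3226 (5 µM or 80–125-fold); autofluorescence control.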

[5] = target: T3, Neuropeptide Y receptor type 2 (Homo sapiens, UniProt P49146); assay: Displacement of Dy-635-pNPY from human Y2R expressed in CHO cells by flow cytometry; format: cell-based
T3 sequence (P49146 whole entry): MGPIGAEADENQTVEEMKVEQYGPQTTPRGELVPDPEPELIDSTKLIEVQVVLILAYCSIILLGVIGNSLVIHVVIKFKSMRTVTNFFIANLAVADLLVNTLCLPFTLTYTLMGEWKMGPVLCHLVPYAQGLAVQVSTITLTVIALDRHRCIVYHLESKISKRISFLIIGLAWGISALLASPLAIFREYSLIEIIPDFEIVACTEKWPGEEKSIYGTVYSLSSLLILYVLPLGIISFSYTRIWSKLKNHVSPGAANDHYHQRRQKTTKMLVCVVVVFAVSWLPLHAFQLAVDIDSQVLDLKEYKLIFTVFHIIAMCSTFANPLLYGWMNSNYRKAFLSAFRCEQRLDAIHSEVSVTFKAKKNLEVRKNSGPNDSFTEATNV
Summary of the method: (§1)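 Flow cytometric displacement of labelled peptides: Cy5-[K4]-hPP on CHO-Y4 cells; Dy-635-pNPY or Cy5-pNPY on CHO-Y2 and HEC-1B-Y5 cells. Test ligands only at 1 and 10 µM or at 0.3 and 1 µM; for the red-excitable ligand, its own fluorescence without peptide was subtracted.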

[6] = Chemical stability in aqueous buffer assessed as compound decomposition after 90 mins at pH 7 by HPCL; format: physicochemical; conditions: read-out: Activity
Summary of the method: (§2)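 Compound at 50 µM final (from 1 mM DMSO stock) in PBS pH 7.0, 20 °C; aliquots at 20 and 90 min diluted with acetonitrile/H2O/1% TFA, analysed by RP-HPLC (220 nm); release of parent argininamide quantified against a five-point calibration curve (0.3–25 µM).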

[7] = target: T4, Neuropeptide Y receptor type 5 (Homo sapiens, UniProt Q15761); assay: Displacement of Dy-635-pNPY from human Y5R expressed in HEC-1B cells by flow cytometry
T4 sequence (Q15761 whole entry): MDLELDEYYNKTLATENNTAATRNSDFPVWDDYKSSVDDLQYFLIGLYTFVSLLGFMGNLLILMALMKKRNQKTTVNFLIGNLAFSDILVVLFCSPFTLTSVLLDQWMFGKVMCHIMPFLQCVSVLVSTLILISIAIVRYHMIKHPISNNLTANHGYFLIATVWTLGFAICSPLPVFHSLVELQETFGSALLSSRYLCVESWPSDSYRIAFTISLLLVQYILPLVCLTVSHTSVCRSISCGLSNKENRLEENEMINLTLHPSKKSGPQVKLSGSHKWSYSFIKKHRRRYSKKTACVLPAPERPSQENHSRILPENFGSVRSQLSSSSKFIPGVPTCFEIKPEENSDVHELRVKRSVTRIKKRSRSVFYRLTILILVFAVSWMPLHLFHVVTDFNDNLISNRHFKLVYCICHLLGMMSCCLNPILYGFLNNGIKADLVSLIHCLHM

[8] = target: T2, Neuropeptide Y receptor type 1; assay: Displacement of [3H]-UR-MK114 from Y1R in human SK-N-MC cells by radioligand competition binding
[9] = Chemical stability in aqueous buffer assessed as compound decomposition after 20 mins at pH 7 by HPCL; format: physicochemical; conditions: read-out: Activity; summary of the method: as §2
[10] = target: Neuropeptide Y receptor type 4 (Homo sapiens, UniProt P50391); assay: Displacement of Cy5-[K4]-hpp from human Y4R expressed in CHO cells by flow cytometry; format: cell-based; summary of the method: as §1
Neuropeptide Y receptor type 4, sequence (P50391 whole entry): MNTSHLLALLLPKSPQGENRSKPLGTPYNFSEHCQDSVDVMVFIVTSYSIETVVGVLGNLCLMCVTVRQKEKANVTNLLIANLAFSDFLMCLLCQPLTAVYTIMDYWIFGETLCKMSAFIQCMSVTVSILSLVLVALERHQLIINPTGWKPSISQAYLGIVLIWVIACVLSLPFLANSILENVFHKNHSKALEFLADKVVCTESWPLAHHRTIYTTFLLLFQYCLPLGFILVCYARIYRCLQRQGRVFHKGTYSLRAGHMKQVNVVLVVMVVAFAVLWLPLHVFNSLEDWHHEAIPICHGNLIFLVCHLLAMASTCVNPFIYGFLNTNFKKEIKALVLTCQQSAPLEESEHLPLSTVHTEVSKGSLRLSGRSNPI

SMILES: Cc1cc(/C=C\C=C2\N(C)c3ccc4ccccc4c3C2(C)C)cc(C)[n+]1CCOCCOCCNC(=O)CCCCCCC(=O)/N=C(/N)NCCC[C@@H](NC(=O)C(c1ccccc1)c1ccccc1)C(=O)NCc1ccc(O)cc1.O=C([O-])C(F)(F)F
- Kb [1]: 7.8 nM
- Ki [2]: 130 nM
- Stability [3]: 12 months

SMILES: N=C(N)N(CCC[C@@H](NC(=O)C(c1ccccc1)c1ccccc1)C(=O)NCc1ccc(O)cc1)C(=O)NCCCCN
- Kb [1]: 510 nM
- Ki [2]: 38 nM

SMILES: CN(C)c1ccc(/C=C/C=C/c2sc3ccccc3[n+]2CCCC(=O)ON2C(=O)CCC2=O)cc1.O=C([O-])C(F)(F)F
- Stability [3]: 12 months

SMILES: NCCCCNC(=O)/N=C(/N)NCCC[C@@H](NC(=O)C(c1ccccc1)c1ccccc1)C(=O)NCc1ccc(O)cc1
- Kb [1]: 16 nM
- Ki [2]: 4.3 nM

SMILES: Cc1cc(/C=C/c2cc3c4c(c2)CCCN4CCC3)cc(C)[n+]1CCCCNC(=O)/N=C(/N)NCCC[C@@H](NC(=O)C(c1ccccc1)c1ccccc1)C(=O)NCc1ccc(O)cc1.O=C([O-])C(F)(F)F
- Kb [1]: 7.2 nM
- Ki [2]: 140 nM
- Stability [3]: 12 months

SMILES: NCCCCCC(=O)/N=C(/N)NCCC[C@@H](NC(=O)C(c1ccccc1)c1ccccc1)C(=O)NCc1ccc(O)cc1
- Kb [1]: 95 nM

SMILES: NCCCCCC(=O)NC(N)=NCCC[C@@H](NC(=O)C(c1ccccc1)c1ccccc1)C(=O)NCc1ccc(O)cc1
- Ki [2]: 19 nM

SMILES: Cc1cc(/C=C/C=C/c2ccc(N(C)C)cc2)cc(C)[n+]1CCCCNC(=O)/N=C(/N)NCCC[C@@H](NC(=O)C(c1ccccc1)c1ccccc1)C(=O)NCc1ccc(O)cc1.O=C([O-])C(F)(F)F
- Kb [1]: 7.6 nM
- Ki [2]: 150 nM
- Stability [3]: 12 months

SMILES: Cc1cc(/C=C/C=C/c2ccc(N(C)C)cc2)cc(C)[n+]1CCCCCC(=O)/N=C(/N)NCCC[C@@H](NC(=O)C(c1ccccc1)c1ccccc1)C(=O)NCc1ccc(O)cc1.O=C([O-])C(F)(F)F
- Kb [1]: 3.7 nM
- Ki [2]: 50 nM
- Stability [3]: 12 months

SMILES: Cc1cc(/C=C/C=C/c2ccc(N(C)C)cc2)cc(C)[n+]1CCOCCOCC(=O)/N=C(/N)NCCC[C@@H](NC(=O)C(c1ccccc1)c1ccccc1)C(=O)NCc1ccc(O)cc1.O=C([O-])C(F)(F)F
- Activity [4]: Active
- Kb [1]: 11 nM
- Ki [2]: 24 nM
- Stability [3]: 12 months

SMILES: Cc1cc(/C=C/c2cc3c4c(c2)CCCN4CCC3)cc(C)[n+]1CCNC(=O)CCCC(=O)/N=C(/N)NCCC[C@@H](NC(=O)C(c1ccccc1)c1ccccc1)C(=O)NCc1ccc(O)cc1.O=C([O-])C(F)(F)F
- IC50 [5]: > 10000 nM
- Ki [5]: > 3000 nM
- degraded at 1.5 h [6]: 2.6%
- IC50 [7]: > 10000 nM
- Ki [7]: > 5000 nM
- Activity [4]: Active
- Kb [1]: 6 nM
- Ki [8]: 22 nM
- Ki [2]: 22 nM
- degraded at 20 min [9]: 1%
- IC50 [10]: > 10000 nM
- Ki [10]: > 3000 nM
- Stability [3]: 12 months

SMILES: Cc1cc(/C=C/c2cc3c4c(c2)CCCN4CCC3)cc(C)[n+]1CCCCCC(=O)/N=C(/N)NCCC[C@@H](NC(=O)C(c1ccccc1)c1ccccc1)C(=O)NCc1ccc(CNC(N)=O)cc1.O=C([O-])C(F)(F)F
- degraded at 1.5 h [6]: < 0.5%
- Activity [4]: Active
- Kb [1]: 12 nM
- Ki [2]: 23 nM
- degraded at 20 min [9]: 0%
- Stability [3]: 12 months

SMILES: Cc1cc(/C=C/c2cc3c4c(c2)CCCN4CCC3)cc(C)[n+]1CCCNC(=O)CCCC(=O)/N=C(/N)NCCC[C@@H](NC(=O)C(c1ccccc1)c1ccccc1)C(=O)NCc1ccc(O)cc1.O=C([O-])C(F)(F)F
- Kb [1]: 11 nM
- Ki [2]: 38 nM
- Stability [3]: 12 months

SMILES: CN(C)c1ccc(/C=C/C=C/c2sc3ccccc3[n+]2CCCC(=O)NCCNC(=O)CCCC(=O)/N=C(/N)NCCC[C@@H](NC(=O)C(c2ccccc2)c2ccccc2)C(=O)NCc2ccc(O)cc2)cc1.O=C([O-])C(F)(F)F
- Kb [1]: 2.4 nM
- Ki [2]: 42 nM
- Stability [3]: 12 months

SMILES: CN(C)c1ccc(/C=C/C=C/c2sc3ccccc3[n+]2CCCC(=O)O)cc1.O=C([O-])C(F)(F)F
- Stability [3]: 12 months

SMILES: Cc1cc(/C=C/C=C2\N(C)c3ccc4ccccc4c3C2(C)C)cc(C)[n+]1CCOCCOCCNC(=O)CCCCC(=O)/N=C(/N)NCCC[C@@H](NC(=O)C(c1ccccc1)c1ccccc1)C(=O)NCc1ccc(O)cc1.O=C([O-])C(F)(F)F
- Kb [1]: 8 nM
- Ki [2]: 130 nM
- Stability [3]: 12 months

SMILES: Cc1cc(/C=C/C=C2\N(C)c3ccc4ccccc4c3C2(C)C)cc(C)[n+]1CCOCCOCCNC(=O)CCCC(=O)/N=C(/N)NCCC[C@@H](NC(=O)C(c1ccccc1)c1ccccc1)C(=O)NCc1ccc(O)cc1.O=C([O-])C(F)(F)F
- Kb [1]: 6.8 nM
- Ki [2]: 96 nM
- Stability [3]: 12 months

SMILES: Cc1cc(/C=C/c2cc3c4c(c2)CCCN4CCC3)cc(C)[n+]1CCN(CCNC(=O)CCCCCCC(=O)/N=C(\N)NCCC[C@@H](NC(=O)C(c1ccccc1)c1ccccc1)C(=O)NCc1ccc(O)cc1)CCNC(=O)CCCCCCC(=O)/N=C(\N)NCCC[C@@H](NC(=O)C(c1ccccc1)c1ccccc1)C(=O)NCc1ccc(O)cc1.O=C([O-])C(F)(F)F
- Kb [1]: 0.6 nM
- Ki [2]: 100 nM
- Stability [3]: 12 months

SMILES: Cc1cc(/C=C/c2cc3c4c(c2)CCCN4CCC3)cc(C)[n+]1CCCCCC(=O)/N=C(/N)NCCC[C@@H](NC(=O)C(c1ccccc1)c1ccccc1)C(=O)NCc1ccc(O)cc1.O=C([O-])C(F)(F)F
- Ki [2]: 29 nM
- Stability [3]: 12 months

SMILES: Cc1cc(/C=C/c2cc3c4c(c2)CCCN4CCC3)cc(C)[n+]1CCN(CCNC(=O)CCCCC(=O)/N=C(\N)NCCC[C@@H](NC(=O)C(c1ccccc1)c1ccccc1)C(=O)NCc1ccc(O)cc1)CCNC(=O)CCCCC(=O)/N=C(\N)NCCC[C@@H](NC(=O)C(c1ccccc1)c1ccccc1)C(=O)NCc1ccc(O)cc1.O=C([O-])C(F)(F)F
- degraded at 1.5 h [6]: < 0.5%
- Kb [1]: 1.2 nM
- Ki [2]: 61 nM
- degraded at 20 min [9]: 0%
- Stability [3]: 12 months

SMILES: Cc1cc(/C=C/c2cc3c4c(c2)CCCN4CCC3)cc(C)[n+]1CCOCCOCCOCCC(=O)/N=C(/N)NCCC[C@@H](NC(=O)C(c1ccccc1)c1ccccc1)C(=O)NCc1ccc(O)cc1.O=C([O-])C(F)(F)F
- Kb [1]: 4.1 nM
- Ki [2]: 97 nM
- Stability [3]: 12 months
